Sampled rows, rich in hits. Any-hit rate of the full collection: about 3.8%.
hERG rescue = hERG (human) protection from proarrhythmic block | Q12809 | CHO-hERG, FluxOR thallium flux, dofetilide IC70 present | AID 1511 | activation (rescue from dofetilide block), less the hit threshold, % at 10 µM | hit rate 0.51% among 310,000;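 active = activation above the mean of controls blocked by dofetilide plus 5 SD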;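 also: thallium influx through hERG after potassium depolarization seen as dye fluorescence rise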
KCNK9 inh = inhibitors of human KCNK9 two-pore domain potassium channel. Q9NPC2. hit rate 1.2% among 310,000. HEK293 KCNK9, FluxOR thallium flux fluorescence; active compounds read low. B-score at 10 µM. AID 488922;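 active = ratio B-score over 3 SD below the library mean, with starting fluorescence within 5 SD of its mean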;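 also: negative B-score means less thallium flux so channel inhibition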
Kir21 block = inhibitors of mouse Kir2.1 inward-rectifier potassium channel; hit rate 0.85% among 310,000; AID 1672; B-score at 10 µM; P35561; HEK293-Kir2.1, FluxOR thallium flux fluorescence; active compounds read low;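 active = fluorescence ratio B-score at or below minus 3 SD of library scores, with starting-brightness B-score within 2 SD, cut at about -4.2 in these data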;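 also: channel flux triggered by added potassium and thallium sulfate stimulus; B-score of peak minus minimum fluorescence over baseline after thallium stimulus; more negative B-score means stronger Kir2.1 block with less thallium influx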
KCNK3 inh = human KCNK3 channel inhibition, primary screen; O14649; CHO-KCNK3 thallium flux, FluxOR fluorescence; active compounds read low; B-score at 10 µM; hit rate 0.84% among 340,000; AID 602410;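 active = B-score under library mean minus 4 SD, starting fluorescence ratio at most library mean plus 5 SD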;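 also: more negative B-score means stronger inhibition of thallium flux through KCNK3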
KCNQ1 inh = inhibitors of human KCNQ1 potassium channel; P51787; CHO-K1 KCNQ1, FluxOR thallium flux fluorescence; active compounds read high; B-score at 10 µM; hit rate 1.3% among 310,000;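 active = compounds whose thallium flux B-score, printed positive for inhibition, exceeds three library SD while starting fluorescence stays within three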;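 also: channel opened by potassium depolarization with thallium stimulus after 20 min compound exposure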
KCNQ1 act = potentiates or activates the human KCNQ1 potassium channel; P51787; CHO-K1 KCNQ1, thallium flux FluxOR fluorescence; active compounds read high; B-score at 10 µM; hit rate 0.35% among 310,000; AID 2648;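 active = fluorescence ratio B-score, a plate-corrected score, at least three library SD, with initial intensity B-score within 5 SD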
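Medium – assay buffer, equal DMSO in all wells · Material – CHO-K1 cell line with stable KCNQ1 potassium channel expression · Signal – kinetic FluxOR thallium fluorescence, 10-s 1-Hz baseline, 110-s post-stimulus read · Compound – single concentration per compound, DMSO matched to controls · Schedule – 37 °C overnight plating, 90-min dark dye load, 20-min compound pretreatment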
KCNQ1 inh valid = reconfirmed blocker of the human KCNQ1 potassium channel; shares compounds with KCNQ1 inh; hit rate 93% among 1,600; inhibition, % at 10 µM; KCNQ1 cell line, FluxOR thallium flux fluorescence;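 active = primary screen active, with duplicate mean exceeding buffer control mean plus 3 SD of buffer wells, cut at about 28% in these data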
CHO KCNQ1 ctr = activity in parental CHO cells lacking KCNQ1; shares compounds with KCNQ1 inh; hit rate 21% among 1,600; parental CHO-K1, FluxOR thallium flux fluorescence ratio; active compounds read low; zero means no signal rise above baseline; fluorescence ratio (Tl flux) at 10 µM;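 active = mean of duplicate thallium-flux fluorescence ratios in parental host cells more than 5 SD below the buffer control mean, cut at about 0.38 in these data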;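 also: ratio is peak minus minimum fluorescence divided by baseline fluorescence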
KCNQ1 ephys val = confirmation of human KCNQ1 potassium channel inhibitors by electrophysiology | shares compounds with KCNQ1 inh | KCNQ1-CHO cells, automated patch clamp current | calls only at 10 µM | hit rate 20% among 490 | AID 624120;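 active = KCNQ1 current drop exceeding 3 SD of negative control wells, seen in both duplicate runs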;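 also: steady state current during a 2 s step from -80 to +40 mV; negative values mean current inhibition and positive values mean potentiation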
KCNQ2 inh = rat KCNQ2 inhibition in KCNQ1 inhibitor specificity screen | shares compounds with KCNQ1 inh | KCNQ2 cells, FluxOR thallium flux fluorescence | inhibition, % at 10 µM | hit rate 71% among 1,600;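 active = mean percent inhibition of the KCNQ2 thallium signal more than 5 SD above the buffer-only control wells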;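 also: KCNQ2 expressed in CHO cells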
Target sequence (O88943 whole entry, looked up): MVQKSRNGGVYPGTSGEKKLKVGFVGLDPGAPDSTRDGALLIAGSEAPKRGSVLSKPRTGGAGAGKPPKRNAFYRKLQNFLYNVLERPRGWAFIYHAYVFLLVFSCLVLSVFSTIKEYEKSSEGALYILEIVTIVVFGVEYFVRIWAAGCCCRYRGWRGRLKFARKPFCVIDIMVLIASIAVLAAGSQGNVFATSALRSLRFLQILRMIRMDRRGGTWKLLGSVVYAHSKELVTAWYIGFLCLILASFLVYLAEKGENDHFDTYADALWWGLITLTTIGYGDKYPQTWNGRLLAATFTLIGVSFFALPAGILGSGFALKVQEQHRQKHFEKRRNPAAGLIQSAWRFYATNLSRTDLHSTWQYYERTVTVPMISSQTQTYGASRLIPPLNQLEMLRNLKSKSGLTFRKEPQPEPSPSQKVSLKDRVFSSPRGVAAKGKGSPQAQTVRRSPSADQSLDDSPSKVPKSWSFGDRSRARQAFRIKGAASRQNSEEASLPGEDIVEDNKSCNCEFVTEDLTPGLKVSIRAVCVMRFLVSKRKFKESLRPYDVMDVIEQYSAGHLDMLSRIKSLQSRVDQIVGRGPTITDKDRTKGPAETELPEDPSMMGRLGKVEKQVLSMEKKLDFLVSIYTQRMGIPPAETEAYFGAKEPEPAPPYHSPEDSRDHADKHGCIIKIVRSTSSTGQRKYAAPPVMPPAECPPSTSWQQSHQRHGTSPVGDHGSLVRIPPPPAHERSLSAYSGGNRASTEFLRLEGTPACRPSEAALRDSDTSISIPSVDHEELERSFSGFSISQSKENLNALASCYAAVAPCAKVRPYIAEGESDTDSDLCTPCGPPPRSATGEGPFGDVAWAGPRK
KCNQ1-KCNE1 inh = KCNQ1 inhibitor that also blocks human KCNQ1/KCNE1 channel | hit rate 77% among 1,600 | shares compounds with KCNQ1 inh | inhibition, % at 10 µM | KCNQ1/KCNE1 cells, FluxOR thallium flux fluorescence;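 active = mean percent inhibition of duplicate wells above the buffer-only control mean plus 3 SD of those controls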
Large screens that a line does not name were inactive (follow-up assays come after a bar, where shown).

CC[C@@]1(O)C(=O)OCc2c1cc1n(c2=O)Cc2cc3c(CN(C)C)c(O)ccc3nc2-1	KCNQ1 inh 32 | KCNQ1 inh valid active | CHO KCNQ1 ctr 0.017 | KCNQ2 inh inactive | KCNQ1-KCNE1 inh inactive
O=C(Cn1cc(C(F)(F)F)ccc1=O)N/N=C/c1ccccc1	none
CCOC(=O)C1=CN(Cc2cccc(F)c2)S(=O)(=O)N(C)C1c1ccc2ccccc2c1 (stereo not drawn)	none (no result: hERG rescue, KCNK9 inh, Kir21 block, KCNQ1 inh, KCNQ1 act)
CCOC(=O)Cc1nn[nH]n1	KCNQ1 inh 7 | KCNQ1 inh valid inactive | CHO KCNQ1 ctr inactive | KCNQ2 inh inactive | KCNQ1-KCNE1 inh 37%
Cc1nc(SCC(=O)N2CCC(Cc3ccccc3)CC2)[nH]c(=O)c1C	none
CCN(CC)C(C(=O)NC1CCCCC1)c1ccc(C)cc1 (stereo not drawn)	KCNQ1 inh 7 | KCNQ1 inh valid 75 | CHO KCNQ1 ctr inactive | KCNQ2 inh 65% | KCNQ1-KCNE1 inh 110%
CC(NC(=S)NC1CCCCC1)c1ccc(C(C)(C)C)cc1 (stereo not drawn)	KCNQ1 inh 8 | KCNQ1 inh valid 104 | CHO KCNQ1 ctr inactive | KCNQ1 ephys val inactive | KCNQ2 inh inactive | KCNQ1-KCNE1 inh 77%
Cc1ccc(C)c(NC(=O)c2ccc3c(c2)N(Cc2ccc(F)cc2)C(=O)CS3=O)c1 (stereo not drawn)	none
C=CCOC(=O)C1=C(C)NC(C)=C(C(=O)OCC=C)C1/C=C/c1ccccc1	KCNK3 inh -10.6, KCNQ1 inh 12 | KCNQ1 inh valid 135.0 | CHO KCNQ1 ctr inactive | KCNQ1 ephys val inactive | KCNQ2 inh 101.0% | KCNQ1-KCNE1 inh 126.5%
Cc1ccc2ncc(S(=O)(=O)c3ccccc3)c(N3CCCCC3C)c2c1 (stereo not drawn)	KCNQ1 inh 7 | KCNQ1 inh valid 126.0 | CHO KCNQ1 ctr 0.322 | KCNQ2 inh 130.7% | KCNQ1-KCNE1 inh active
CCOC(=O)c1cnc2ccc(OCC)cc2c1N1CCN(c2ccccc2OC)CC1	KCNQ1 inh 11 | KCNQ1 inh valid 130 | CHO KCNQ1 ctr 0.33 | KCNQ2 inh 141% | KCNQ1-KCNE1 inh 182%
COc1ccc(C(=O)C2CCCN(Cc3ccc4nonc4c3)C2)cc1OC (stereo not drawn)	none
Cc1cccc(NC(=O)C2CCN(S(=O)(=O)c3c(C)c(C)cc(C)c3C)CC2)n1	KCNQ1 inh 6 | KCNQ1 inh valid 77.5 | CHO KCNQ1 ctr inactive | KCNQ2 inh 77.0% | KCNQ1-KCNE1 inh 177.0%
CC(C)N1CCc2c(sc(NC(=O)c3nc4ccccc4s3)c2C(N)=O)C1	none
Cc1cnc(C)c(N2CCN(Cc3nc(-c4cccc(F)c4F)oc3C)CC2)n1	none
Cc1noc(C)c1C(=O)Nc1sc(C)c(-c2ccccc2)c1C#N	KCNQ1 inh 9 | KCNQ1 inh valid 107 | CHO KCNQ1 ctr inactive | KCNQ1 ephys val inactive | KCNQ2 inh 81% | KCNQ1-KCNE1 inh 70%
O=S(=O)(Nc1ccc(-n2cccc2)cc1)c1ccc(Cl)cc1Cl	none
COc1cccc(N2CCN(c3ncnc4c3[nH]c3ccccc34)CC2C)c1 (stereo not drawn)	KCNQ1 inh 12 (no result: KCNK3 inh) | KCNQ1 inh valid 142 | CHO KCNQ1 ctr 0.32 | KCNQ2 inh 124% | KCNQ1-KCNE1 inh active
CCN(CC)S(=O)(=O)c1ccc(N(C)C)c(NC(=O)C2CCCC2)c1	none
COc1ccc(NC(C)C(=O)Nc2ccc(C(C)(C)C)cc2)cc1Cl (stereo not drawn)	KCNQ1 inh 7 | KCNQ1 inh valid 146 | CHO KCNQ1 ctr inactive | KCNQ1 ephys val inactive | KCNQ2 inh 92% | KCNQ1-KCNE1 inh 167%
CC12CC3(C)CC(C)(C1)CC(C(=O)NC(=S)N1CCOCC1)(C2)C3	KCNQ1 inh 8 | KCNQ1 inh valid 53.0 | CHO KCNQ1 ctr inactive | KCNQ2 inh inactive | KCNQ1-KCNE1 inh 44.0%
O=C(NCc1ccccc1)c1onc(CSc2ccc(Cl)cc2)c1C(=O)NCc1ccccc1	none
OCC1OC(Oc2c[nH]c3ccccc23)C(O)C(O)C1O (stereo not drawn)	none
O=C(Nc1cccnc1)c1c(F)c(F)c(F)c(F)c1F	none
O=C(Nc1cc(S(=O)(=O)N2CCOCC2)ccc1Cl)C1CCC1	none
Cc1ccccc1CSc1ccc(-c2ccc3c(c2)OCO3)nn1	KCNQ1 inh 7 | KCNQ1 inh valid 132 | CHO KCNQ1 ctr 0.36 | KCNQ2 inh 106% | KCNQ1-KCNE1 inh 156%
CCOC(OCC)c1nc(N)[nH]c(=O)c1CCCCc1ccccc1	none (no result: hERG rescue, KCNK9 inh, Kir21 block, KCNQ1 inh, KCNQ1 act)
CCC(C)c1ccc(NC(=S)NCc2ccccc2OC)cc1 (stereo not drawn)	KCNQ1 inh 9 | KCNQ1 inh valid 62 | CHO KCNQ1 ctr inactive | KCNQ2 inh 69% | KCNQ1-KCNE1 inh 66%
COc1ccc(/C=N/NC(=O)c2ccc(N(C)S(=O)(=O)c3ccccc3)cc2)cc1	none
O=C(C[C@H]1C/C=C\C[C@@H](Cc2ccc(F)cc2)C(=O)OC[C@@H]2CCCN2C1=O)NCCO	none (no result: hERG rescue, KCNK9 inh, Kir21 block, KCNQ1 inh, KCNQ1 act)
Cc1ccc(C(=O)Nc2ccc(S(=O)(=O)Nc3cnc4ccccc4n3)cc2)cc1	none
CC(C)(C)c1cc(NCc2ccccn2)n2ncc(-c3ccccc3)c2n1	KCNQ1 inh 7 | KCNQ1 inh valid 72 | CHO KCNQ1 ctr inactive | KCNQ2 inh inactive | KCNQ1-KCNE1 inh 61%
O=C(c1ccc(C(F)(F)F)cc1)c1c[nH]c(C(=O)NCCCn2ccnc2)c1	KCNQ1 inh 7 | KCNQ1 inh valid 59 | CHO KCNQ1 ctr inactive | KCNQ2 inh inactive | KCNQ1-KCNE1 inh 89%
Cc1cccc(CSc2ccc(S(=O)(=O)N3CCCC3)cn2)c1	none (no result: hERG rescue, KCNK9 inh, Kir21 block, KCNQ1 inh, KCNQ1 act)
O=C(Nc1ccc(Br)cc1)Nc1ccccc1F	KCNQ1 inh 7 | KCNQ1 inh valid 52 | CHO KCNQ1 ctr inactive | KCNQ2 inh inactive | KCNQ1-KCNE1 inh inactive
Cc1cccc(Cn2nc(C(C)(C)C)cc2C(=O)Nc2ccc(F)cc2)c1	KCNQ1 inh 12 | KCNQ1 inh valid 175 | CHO KCNQ1 ctr 0.22 | KCNQ2 inh 144% | KCNQ1-KCNE1 inh active
CC(C)Cc1cc(C(=O)N2CCN(C(c3ccccc3)c3ccccc3)CC2)no1	KCNQ1 inh 7 | KCNQ1 inh valid 136 | CHO KCNQ1 ctr inactive | KCNQ1 ephys val inactive | KCNQ2 inh 109% | KCNQ1-KCNE1 inh 176%
CCc1ccc(OCC(=O)NC(=S)Nc2cccc(CO)c2)c(Br)c1	none

Assay outcomes from PubChem BioAssay.
